STEP block = STEP phosphatase inhibitors, primary screen, biochemical, fluorescence intensity, uHTS | recombinant STEP, OMFP fluorogenic substrate | inhibition, % at 20 µM | AID 588621, 2011 | 0.25% of 360,000 active | Tyrosine-protein phosphatase non-receptor type 5 (Homo sapiens), P54829;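 active means inhibition at 20 µM, scaled per plate between control wells, above about 37%, limit read from the data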;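 further: 0% = DMSO with enzyme and substrate and 100% = substrate only without enzyme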
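Assay system: isolated STEP enzyme / Timing: 20 min at room temperature, dark / Doses: 20 µM, 1% DMSO / Technique: fluorescence intensity, excitation 480 nm, emission 540 nm / Reagent: fluorogenic phosphatase substrate OMFP at 25 µM final / Measure: percent inhibition scaled to no-enzyme and uninhibited-enzyme controls, plate-pattern corrected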
LMPTP block = LMPTP phosphatase inhibitors, primary screen, biochemical, fluorescence intensity, uHTS; 0.22% of 360,000 active; AID 651560, 2012; recombinant LMPTP-A, OMFP fluorogenic substrate; inhibition, % at 20 µM;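 active means compounds that cut the enzyme signal by at least half of the control window in the single-dose screen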;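 further: plate controls were DMSO wells with enzyme plus substrate for no effect and substrate without enzyme for full effect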
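Buffer or medium: Bis-Tris pH 6.0, DTT, detergent; Assay system: LMPTP-A enzyme; Quantity: 0.625 nM enzyme; Detection: endpoint fluorescence intensity; Times: 50 min dark incubation at room temperature; Controls: substrate-only low control, DMSO enzyme-plus-substrate high control; Doses: single 20 µM dose; Read-out: percent inhibition versus substrate-only and uninhibited controls; Reagent: 400 µM OMFP.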
SUMO1 PPI mod = modulators of SUMO1 protein-protein interactions, primary screen, biochemical, uHTS | AID 602429, 2012 | SUMO1 binding to a labelled peptide, TR-FRET, 1 h | 0.33% of 360,000 active | Small ubiquitin-related modifier 1 (Homo sapiens), P63165 | inhibition, % at 20 µM; in the data active means inhibition above about 37%
DNMT1 block = human DNMT1 methyltransferase inhibitors, primary screen, biochemical, molecular beacon, fluorescence, HinP1I cleavage, uHTS | DNA (cytosine-5)-methyltransferase 1 (Homo sapiens), P26358 | inhibition (reported as % activation of signal), % at 10 µM | 0.83% of 360,000 active; in the data active means inhibition above about 50%
Scp1 inh = Scp-1 phosphatase inhibitors, primary screen, biochemical, colorimetric, uHTS. Carboxy-terminal domain RNA polymerase II polypeptide A small phosphatase 1 (Homo …. Recombinant Scp1, phosphopeptide, malachite green phosphate absorbance. inhibition, % at 20 µM. 0.88% of 340,000 active;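 active means inhibition above about 50% at 20 µM, limit read from the data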;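 further: plate controls were DMSO wells with enzyme for no effect and wells lacking enzyme for full effect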
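Times: enzyme reaction 45 min at room temperature, colour 5 min, stabilisation 30 min. Material: SCP-1 catalytic fragment, aa 76-261. Medium: Acidic Tris acetate buffer with magnesium and detergent. Signal: colorimetric free-phosphate detection, absorbance 630 nm. Read-out basis: % inhibition of SCP-1 phosphate liberation. Reagent: Phosphorylated 17-residue peptide substrate.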
CFTR F508del cor = F508del CFTR correction, initial screen, CFBE line, single point | CFBE cells, YFP halide quenching; stimulated with forskolin plus potentiator P3; % fluorescence drop versus neutral controls | activity (quench increase), % at 7.58 µM | 0.36% of 350,000 active | AID 720511, 2013;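 active means mean added fluorescence quench of at least 8% versus neutral control, with both replicates also reaching 8%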;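 further: cells transiently co-express mutant CFTR-F508del with the halide-sensitive YFP; corrector assay measuring rescue of mutant channel to the surface after 24 h compound exposure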
An asterisk follows results filed as active; ! = not confirmed by another sample. A selection: hits, their analogues and other compounds. The true share with any hit is near 1.6%.

Results for Cc1ccc2nc(Cl)c(/C=N/NC(=O)[C@H]3C[C@@H]3c3ccccc3)cc2c1 ?
STEP block: 3; LMPTP block: 4; SUMO1 PPI mod: 40*; DNMT1 block: 36; Scp1 inh: -1; CFTR F508del cor: -2

How did COc1ccc(NC(=O)Nc2cccc3c2O[C@@H](CN(C)C(=O)Nc2ccc(OC)cc2)[C@@H](C)CN([C@H](C)CO)C3=O)cc1 do in these assays?
CFTR F508del cor: 1

How did O=C(N/N=C/c1cc(Cl)cc([N+](=O)[O-])c1O)c1ccc2c(c1)OCO2 do in these assays?
STEP block: 99*; LMPTP block: 60*; SUMO1 PPI mod: -21; DNMT1 block: 3; Scp1 inh: 99*; CFTR F508del cor: 4

Results for O=C(c1ccc(Br)o1)N1CCN(c2ccc3nnc(-c4ccc(F)cc4)n3n2)CC1 ?
STEP block: 2; LMPTP block: 0; SUMO1 PPI mod: 49*; DNMT1 block: -7; Scp1 inh: 6; CFTR F508del cor: -2

Results for CC=Cc1ccc2n(c1=O)C[C@@H]1[C@@H](CO)[C@H](C(=O)NCc3ccccc3)[C@H]2N1C (mixture of isomers) ?
CFTR F508del cor: 1

What do the screens show for `CCOc1ccc(C(=O)COC(=O)Cc2n[nH]c(=O)c3ccccc23)cc1`?
STEP block: 1; LMPTP block: 0; SUMO1 PPI mod: 48*; DNMT1 block: -2; Scp1 inh: -9; CFTR F508del cor: 13*

How did C[C@@H]1CN([C@@H](C)CO)C(=O)Cc2cc(NC(=O)C3CC3)ccc2O[C@@H]1CN(C)S(=O)(=O)c1cccs1 do in these assays?
CFTR F508del cor: -2

Results for C[C@@H]1CN([C@@H](C)CO)C(=O)c2cc(/C=C/c3ccccc3)cnc2O[C@H]1CN(C)S(=O)(=O)c1cccs1 ?
CFTR F508del cor: -1

How did CCS(=O)(=O)N[C@H]1C=C[C@@H](CC(=O)NCc2ccc(Cl)cc2)O[C@@H]1CO do in these assays?
CFTR F508del cor: -2

How did COc1ccc(CN(C)C[C@@H]2Oc3ccc(NC(=O)Nc4c(C)noc4C)cc3C(=O)N([C@H](C)CO)C[C@H]2C)cc1 do in these assays?
CFTR F508del cor: -3

How did COC(=O)c1ccc(C(=O)NC2CCCc3c2cnn3-c2cc(F)cc(F)c2)nc1 (stereo unspecified) do in these assays?
STEP block: 0; LMPTP block: 0; SUMO1 PPI mod: 1; DNMT1 block: -1; Scp1 inh: -5; CFTR F508del cor: 9.6*

What do the screens show for `C[C@@H]1CN([C@@H](C)CO)C(=O)c2c(c3ccccc3n2C)-c2ccccc2CO[C@H]1CN(C)C(=O)c1ccccc1`?
CFTR F508del cor: 1

What do the screens show for `CC1=C(C)CC(C(=O)NC2CCCC2)C(C(=O)O)C1` (stereo unspecified)?
STEP block: -1; LMPTP block: -1; SUMO1 PPI mod: -3; DNMT1 block: 1; Scp1 inh: -5; CFTR F508del cor: 1

What do the screens show for `CCOC(=O)COc1nc(C)c(Br)c(OC)n1`?
STEP block: -3; LMPTP block: -1; SUMO1 PPI mod: 61*; DNMT1 block: 2; Scp1 inh: 1

How did O=C(Cc1n[nH]c(=O)c2ccccc12)OCC(=O)c1ccc(F)cc1 do in these assays?
STEP block: 1; LMPTP block: 0; SUMO1 PPI mod: 6; DNMT1 block: 0; Scp1 inh: -6; CFTR F508del cor: 1

What do the screens show for `CC(=O)Nc1ccc(NC(=O)COc2cccc3c2OC(C)(C)C3)cc1`?
STEP block: -1; LMPTP block: -1; SUMO1 PPI mod: 0; DNMT1 block: -1; Scp1 inh: 10; CFTR F508del cor: 11*

What do the screens show for `Cc1ccc(/C=C2/Sc3ccc(C(=O)NCc4ccccn4)cc3NC2=O)cc1`?
STEP block: 12; LMPTP block: 19; SUMO1 PPI mod: 50*; DNMT1 block: 24; Scp1 inh: 6; CFTR F508del cor: -1

What do the screens show for `CCC(CO)Oc1cc(NC(=O)c2ccc(N)cc2)c2ncn(C(C)C)c2c1` (stereo unspecified)?
STEP block: -2; LMPTP block: 2; SUMO1 PPI mod: 102*; DNMT1 block: -7; Scp1 inh: 5; CFTR F508del cor: -1

How did COc1ccccc1CN1C(=O)c2ccccc2[C@@]2(Cc3ccccc3N(CCN3CCOCC3)C2=O)[C@@H]1c1ccc(CO)cc1 do in these assays?
CFTR F508del cor: 1

How did Cn1c(NCc2ccccc2F)nc2cc(-c3ccsc3)sc2c1=O do in these assays?
STEP block: -4; LMPTP block: 4; SUMO1 PPI mod: -19; DNMT1 block: -8; CFTR F508del cor: 8.1*

What do the screens show for `CC(C)NC(=O)N1CC(=O)N2[C@H](C1)[C@H](c1ccc(/C=C/c3ccccc3)cc1)[C@@H]2CO`?
CFTR F508del cor: 0

Results for C[C@@H]1CN([C@@H](C)CO)C(=O)c2cc(NC(=O)C3CCCCC3)ccc2O[C@@H](C)CCCCO[C@@H]1CN(C)CC1CCCCC1 ?
CFTR F508del cor: 0

Results for COC(=O)c1c(NC(=O)CN2C(=O)NC3(CCC(C)CC3)C2=O)sc2c1CCC2 (stereo unspecified) ?
STEP block: -1; LMPTP block: 3; SUMO1 PPI mod: 0; DNMT1 block: 6; Scp1 inh: 20; CFTR F508del cor: 0

How did CC(C(=O)Nc1ccc(C#N)cc1)N(C)CC(=O)N(C)c1c(N)n(Cc2ccccc2)c(=O)[nH]c1=O (stereo unspecified) do in these assays?
STEP block: -4; LMPTP block: -1; SUMO1 PPI mod: 46*; DNMT1 block: 4; Scp1 inh: -10; CFTR F508del cor: -4

How did CCC(=O)N1CC(=O)N2[C@H](CO)[C@H](c3ccc(C#CC4CCCCC4)cc3)[C@H]2C1 do in these assays?
CFTR F508del cor: -1

Results for C[C@H](CO)N1C[C@H](C)[C@H](CN(C)S(=O)(=O)c2ccc(Cl)cc2)Oc2ccc(NC(=O)Nc3ccc(C(F)(F)F)cc3)cc2C1=O ?
CFTR F508del cor: 0

How did N#C/C(=C\c1ccc(-c2ccc(C(=O)O)cc2)o1)C(=O)Nc1ccc(F)cc1 do in these assays?
STEP block: 6; LMPTP block: 7; SUMO1 PPI mod: 3; DNMT1 block: 46; Scp1 inh: 69*; CFTR F508del cor: 2

What do the screens show for `CN(Cc1cnc2nc(N)nc(N)c2n1)c1ccc(C(=O)NC(CCC(=O)O)C(=O)O)c2ccccc12` (stereo unspecified)?
STEP block: -3; LMPTP block: 22; SUMO1 PPI mod: 10; DNMT1 block: 5; Scp1 inh: 12; CFTR F508del cor: 11*

Screening data deposited in PubChem BioAssay by several laboratories.
